Calls of active or inactive are those of the source.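 How the source made its calls, unless noted: active means viability at or under a set limit in both replicates, limit being median viability minus 3 SD (cut at about 48% in these data, passing the limit was not always enough); inconclusive means at or under the limit in just one replicate; inactive means at or above the limit in both replicates.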

This is an account of results in PubChem BioAssay.

A short description of experiment [1]: Her2 expression decrease, cell viability multiplex – SKBR3 breast tumor cells, AlphaScreen, ATP viability, primary screen (AID 461;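 active means Her2 level under about 52% in both replicate screens, with viability over 70% of control, limit read from the data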;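 on Her2 level: lower value means less Her2 protein in the cells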;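 on viability: percent of carrier control wells set as 100% viability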). The following applies: SKBR3 Her2 protein level, 18-24 h, measured here: SKBR3 viability, ATP luminescence, at 10 µM. (In Alpha technology, singlet oxygen from a donor bead excites a nearby acceptor bead.)
Experiment [2] concerns the target Receptor tyrosine-protein kinase erbB-2 (Homo sapiens) (UniProt P04626). The description is as above. The following applies: 18-24 h, at 10 µM, stronger effect = lower value.
Experiment [3] is described as follows: reduced viability of SK-BR-3 breast cancer cells – cell-based, 24 h, human, pilot screen (AID 572;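 active means viability at or below 10% of carrier control in both of two separate runs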;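 further: compound exposure lasted between 18 and 24 h rather than exactly 24 h; 100% = carrier-treated control wells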). The following applies: SK-BR-3 viability, CellTiter-Glo luminescence, at 10 µM, stronger effect = lower value. (ATP-based viability assays read luminescence as a measure of living cells.)
Experiment [4] can be described thus: HUVEC growth inhibition – cell-based, human, primary screen (AID 575;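 active means viability at or below 30% in both replicate assays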;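 further: 100% = median of untreated cell wells with 0.1% DMSO on each plate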). The following applies: HUVEC proliferation, CellTiter-Glo luminescence, 72 h; at 10 µM; stronger effect = lower value. An outline of the steps: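 material = primary HUVEC, no more than 12 passages | input = 1250 cells per well | controls = vehicle and MePR control wells | measured by = CTG luminescence | times = 72 h compound incubation | format = collagen-coated 384-well format | read-out = % viability vs DMSO wells | doses = single 10 µM dose, 0.1% DMSO, from 5x medium stock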

Experiment [5] can be described thus: H69AR cell proliferation blockers – human, duplicate replicates, primary screen (AID 580).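 Further: 100% = mean luminescence of untreated wells and 0% = no signal.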 The following applies: H69AR lung tumor cells viability, ATP luminescence, 72 h; at 10 µM; stronger effect = lower value.
A short description of experiment [6]: MRP1 drug-resistance reversers in H69AR cells – cell-based, doxorubicin co-treatment, pilot screen (AID 601;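 active means viability loss from added drug above about 55%, and viability with drug at most 40%, in both replicates, limit read from the data, passing the limit was not always enough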). The following applies: CellTiter-Glo, 72 h, at 10 µM; for differential viability (reversal): stronger effect = higher value.
Experiment [7] in a line: yeast transport mutant growth inhibition pilot in 384-well plates, post-Golgi transport modulator project (AID 636; in the data active means inhibition above about 31%). The following applies: absorbance 615 nm, about 18 h, stronger effect = higher value.
Experiment [8] can be described thus: growth suppression of yeast trafficking mutant, preliminary HTS, modulators of trafficking downstream of Golgi apparatus project, 1536-format plate, OD 615 nm (AID 637; in the data active means inhibition above about 30%). The following applies: yeast transport mutant growth, absorbance 615 nm, 18 h; stronger effect = higher value.
Where [9] appears, read: H69AR cells + 2 uM doxorubicin, measured here: viability with 2 uM doxorubicin, stronger effect = lower value.
Setting [10] is: H69AR cells, compound alone cytotoxicity.

Receptor tyrosine-protein kinase erbB-2 (Homo sapiens), sequence (P04626 whole entry, looked up): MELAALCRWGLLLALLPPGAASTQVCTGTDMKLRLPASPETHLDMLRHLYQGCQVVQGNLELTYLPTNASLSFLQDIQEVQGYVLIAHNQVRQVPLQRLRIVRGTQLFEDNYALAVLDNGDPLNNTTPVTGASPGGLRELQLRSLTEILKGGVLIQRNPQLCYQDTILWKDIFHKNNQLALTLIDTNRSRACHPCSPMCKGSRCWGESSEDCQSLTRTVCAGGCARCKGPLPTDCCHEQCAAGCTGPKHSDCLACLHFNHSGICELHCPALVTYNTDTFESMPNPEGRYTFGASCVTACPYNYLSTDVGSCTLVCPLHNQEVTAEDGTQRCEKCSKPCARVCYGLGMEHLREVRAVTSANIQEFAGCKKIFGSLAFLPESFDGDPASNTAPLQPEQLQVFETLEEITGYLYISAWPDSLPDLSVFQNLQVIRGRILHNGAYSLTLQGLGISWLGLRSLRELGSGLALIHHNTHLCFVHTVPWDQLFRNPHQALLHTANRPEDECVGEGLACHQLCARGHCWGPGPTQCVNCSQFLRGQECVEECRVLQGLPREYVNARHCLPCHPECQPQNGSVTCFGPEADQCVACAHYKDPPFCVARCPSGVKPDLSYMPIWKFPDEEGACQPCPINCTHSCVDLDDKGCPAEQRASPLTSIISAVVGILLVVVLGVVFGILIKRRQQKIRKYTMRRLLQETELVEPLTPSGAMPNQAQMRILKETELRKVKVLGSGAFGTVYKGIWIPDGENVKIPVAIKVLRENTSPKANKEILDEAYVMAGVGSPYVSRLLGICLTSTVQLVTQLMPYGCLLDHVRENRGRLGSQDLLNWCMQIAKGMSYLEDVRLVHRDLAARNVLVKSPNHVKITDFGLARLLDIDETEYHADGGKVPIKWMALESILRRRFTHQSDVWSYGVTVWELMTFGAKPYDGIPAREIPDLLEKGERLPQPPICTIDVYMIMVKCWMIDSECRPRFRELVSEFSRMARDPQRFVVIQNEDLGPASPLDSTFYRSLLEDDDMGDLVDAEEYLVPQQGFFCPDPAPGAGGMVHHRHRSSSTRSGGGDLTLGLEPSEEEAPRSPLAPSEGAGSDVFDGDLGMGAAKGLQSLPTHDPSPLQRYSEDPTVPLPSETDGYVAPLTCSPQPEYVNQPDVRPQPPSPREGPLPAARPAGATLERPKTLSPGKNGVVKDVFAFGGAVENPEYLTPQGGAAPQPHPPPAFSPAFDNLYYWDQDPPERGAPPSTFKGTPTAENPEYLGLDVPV

Turning to `COc1ccccc1N1CCN(C(=O)c2c(-c3c(Cl)cccc3Cl)noc2C)CC1`, the viability in experiment [1] is 104%; in experiment [3], 104% (inactive); in experiment [4], 79% (inactive); in experiment [5], 105% (inactive); in experiment [6] (setting [9]) it was 90.3%; in experiment [6] (setting [10]), 105%. For the same molecule, in experiment [2], the Her2 level is 82.5% (inactive). Also, in experiment [6] (H69AR cells + 2 uM doxorubicin), the differential viability (reversal) was 15% (inactive). The results for the inhibition in experiment [7] and in experiment [8] were -5.95% (inactive) and 2.46% (inactive), respectively.
As to `Cc1cc(C(F)F)n2ncc(C(=O)NC3CCCCCC3)c2n1`, the viability in experiment [1] was 89.5%; in experiment [3], 89.5% (inactive); in experiment [4], 78.1% (inactive); in experiment [5], 89.9% (inactive); in experiment [6] (setting [9]), 90.2%; in experiment [6] (setting [10]) it was 89.9%. Moreover, the Her2 level in experiment [2] is 86% (inactive). The differential viability (reversal) in experiment [6] (H69AR cells + 2 uM doxorubicin) was -0.225% (inactive). The inhibition is -4.74% (inactive) in experiment [7] and 8.69% (inactive) in experiment [8].
On to `CCc1cc(=O)oc2c(CN3CCN(C)CC3)c(O)c(Cl)cc12`, for which the viability in experiment [1] is 107%; in experiment [3] it was 107% (inactive); in experiment [4], 92.6% (inactive); in experiment [5], 98.4% (inactive); in experiment [6] (setting [9]) it was 91.8%; in experiment [6] (setting [10]) it was 98.4%. The Her2 level in experiment [2] is 93.5% (inactive). Further, the differential viability (reversal) in experiment [6] (H69AR cells + 2 uM doxorubicin) is 6.53% (inactive). Also, the inhibition in experiment [7] was -2.5% (inactive); in experiment [8], -3.61% (inactive).
As to `COC(=O)CN(c1nc(C)c(Cl)c(OC)n1)S(=O)(=O)c1ccc(C)cc1`, the viability in experiment [1] is 117%; in experiment [3], 117% (inactive); in experiment [4], 86.9% (inactive); in experiment [5], 84.9% (inactive); in experiment [6] (setting [9]), 81.9%; in experiment [6] (setting [10]), 84.9%. Moreover, the Her2 level in experiment [2] was 104% (inactive). In experiment [6] (H69AR cells + 2 uM doxorubicin), the differential viability (reversal) was 2.96% (inactive). Also, the inhibition was -3.64% (inactive) in experiment [7] and -2.86% (inactive) in experiment [8].
Regarding `c1ccc(-c2nn3c(Cn4nnc5ccccc54)nnc3s2)nc1`, the viability in experiment [1] was 102%; in experiment [3], 102% (inactive); in experiment [4], 75.6% (inactive); in experiment [5] it was 101% (inactive); in experiment [6] (setting [9]), 91.5%; in experiment [6] (setting [10]), 101%. Also, the Her2 level in experiment [2] was 114% (inactive). The differential viability (reversal) in experiment [6] (H69AR cells + 2 uM doxorubicin) is 9.54% (inactive). Further, the inhibition in experiment [7] was -2.89% (inactive); in experiment [8] it was -2.67% (inactive).
Turning to `COc1ccc(-c2cc(C(=O)NCc3ccc(Cl)cc3)no2)cc1OC`, the viability in experiment [1] is 92.5%; in experiment [3] it was 92.5% (inactive); in experiment [4], 83% (inactive); in experiment [5], 100% (inactive); in experiment [6] (setting [9]), 99.5%; in experiment [6] (setting [10]), 100%. Also, the Her2 level in experiment [2] is 88.5% (inactive). Also, the differential viability (reversal) in experiment [6] (H69AR cells + 2 uM doxorubicin) was 0.66% (inactive). In addition, the figures for the inhibition in experiment [7] and in experiment [8] were -6.35% (inactive) and -0.33% (inactive), respectively.
As for `O=c1sc(Nc2ccccc2)nc2ccsc12`, the viability in experiment [1] is 96.5%; in experiment [3], 96.5% (inactive); in experiment [4], 60.4% (inactive); in experiment [5], 75.9% (inactive); in experiment [6] (setting [9]), 78%; in experiment [6] (setting [10]) it was 75.9%. Moreover, the Her2 level in experiment [2] is 47% (active). The differential viability (reversal) in experiment [6] (H69AR cells + 2 uM doxorubicin) is -2.11% (inactive). Moreover, the inhibition is -8.16% (inactive) in experiment [7] and -3% (inactive) in experiment [8].
Regarding `Cc1cc(C(=O)NCc2ccc(S(N)(=O)=O)cc2)cs1`, the viability is 84.5% in experiment [1]; 84.5% (inactive) in experiment [3]; 105% (inactive) in experiment [4]; 104% (inactive) in experiment [5]; 90.7% in experiment [6] (setting [9]); 104% in experiment [6] (setting [10]). In addition, in experiment [2], the Her2 level is 87.5% (inactive). Moreover, in experiment [6] (H69AR cells + 2 uM doxorubicin), the differential viability (reversal) is 13% (inactive). Also, the results for the inhibition in experiment [7] and in experiment [8] were -5.73% (inactive) and 4.1% (inactive), respectively.
Turning to `O=C(CSc1ncccn1)c1ccccc1Br`, the viability was 120% in experiment [1]; 120% (inactive) in experiment [3]; 116% (inactive) in experiment [4]; 90.7% (inactive) in experiment [5]; 94.9% in experiment [6] (setting [9]); 90.7% in experiment [6] (setting [10]). Further, in experiment [2], the Her2 level was 93.5% (inactive). Moreover, the differential viability (reversal) in experiment [6] (H69AR cells + 2 uM doxorubicin) is -4.21% (inactive). The inhibition in experiment [7] is -6.32% (inactive); in experiment [8], -1.64% (inactive).
As for `CCOC(=O)c1oc2ccccc2c1CSc1nnnn1-c1ccc(C)cc1`, the viability in experiment [1] was 94.5%; in experiment [3], 94.5% (inactive); in experiment [4] it was 83.2% (inactive); in experiment [5] it was 69.3% (inactive); in experiment [6] (setting [9]), 88%; in experiment [6] (setting [10]), 69.3%. Moreover, the Her2 level in experiment [2] was 99% (inactive). In addition, the differential viability (reversal) in experiment [6] (H69AR cells + 2 uM doxorubicin) is -18.7% (inactive). For the same molecule, the inhibition in experiment [7] was 2.08% (inactive); in experiment [8], -6.98% (inactive).
As for `Cc1ccc(C(=O)NCc2ccc3c(c2)OCO3)cc1S(=O)(=O)N1CCCCC1`, the viability in experiment [1] was 91.5%; in experiment [3] it was 91.5% (inactive); in experiment [4] it was 96.6% (inactive); in experiment [5], 96.2% (inactive); in experiment [6] (setting [9]), 98.5%; in experiment [6] (setting [10]), 96.2%. Also, the Her2 level in experiment [2] was 100% (inactive). Also, the differential viability (reversal) in experiment [6] (H69AR cells + 2 uM doxorubicin) is -2.33% (inactive). The inhibition in experiment [7] is -3.2% (inactive); in experiment [8] it was -7.14% (inactive).
As for `COC(=O)COc1nc(C)c(Br)c(OC)n1`, the viability was 96.5% in experiment [1]; 96.5% (inactive) in experiment [3]; 105% (inactive) in experiment [4]; 116% (inactive) in experiment [5]; 90% in experiment [6] (setting [9]); 116% in experiment [6] (setting [10]). Besides, in experiment [2], the Her2 level is 99% (inactive). Also, in experiment [6] (H69AR cells + 2 uM doxorubicin), the differential viability (reversal) is 25.9% (inactive). Also, the inhibition in experiment [7] was -3.95% (inactive); in experiment [8], 7.54% (inactive).
`CCOC(=O)C1CCN(C(=O)CSc2cc(=O)n(CC)c3ccccc23)CC1`: the viability in experiment [1] was 85%; in experiment [3] it was 85% (inactive); in experiment [4], 84% (inactive); in experiment [5] it was 92.4% (inactive); in experiment [6] (setting [9]) it was 82%; in experiment [6] (setting [10]) it was 92.4%. Besides, the Her2 level in experiment [2] is 99.5% (inactive). In experiment [6] (H69AR cells + 2 uM doxorubicin), the differential viability (reversal) is 10.4% (inactive). The inhibition in experiment [7] is -0.39% (inactive); in experiment [8], -5.09% (inactive).
With `COc1ccc(OCC(=O)Nc2cccc3ncccc23)cc1`, the viability in experiment [1] was 98%; in experiment [3], 98% (inactive); in experiment [4] it was 104% (inactive); in experiment [5], 91.4% (inactive); in experiment [6] (setting [9]), 91.2%; in experiment [6] (setting [10]) it was 91.4%. The Her2 level in experiment [2] was 94.5% (inactive). Further, in experiment [6] (H69AR cells + 2 uM doxorubicin), the differential viability (reversal) was 0.15% (inactive). In addition, the inhibition in experiment [7] was -3.73% (inactive); in experiment [8], 3.61% (inactive).
With `CC(=O)Nc1ccc(S(=O)(=O)N2CCC(NC(C)=O)(c3cccc(F)c3)CC2)cc1`, the viability in experiment [1] is 89%; in experiment [3] it was 89% (inactive); in experiment [4], 100% (inactive); in experiment [5] it was 104% (inactive); in experiment [6] (setting [9]), 90.5%; in experiment [6] (setting [10]), 104%. The Her2 level in experiment [2] was 79% (inactive). Further, the differential viability (reversal) in experiment [6] (H69AR cells + 2 uM doxorubicin) was 13% (inactive). For the same molecule, the inhibition in experiment [7] was -6.89% (inactive); in experiment [8], 0.82% (inactive).

What is called viability is a read-out of living cells in per cent, often relative to untreated cells. As a reminder, the inhibition is the change of the read-out against control, counted positive when it falls.
